Data published in PMC6424611 (Journal of molecular biology, 2019).
Where no end group is shown, it is not given here. [ ]: non-standard residue; d: D form. The star is where a group is joined. Biotin = O=C1N[C@H]2[C@H](CS[C@H]2CCCCC(=O)*)N1; TTDS = NCCCOCCOCCOCCCNC(=O)CCC(=O)*; pS = N[C@@H](COP(=O)(O)O)C(=O)O

Key:
[1] = biological target: GRID2IP-2 PDZ (Homo sapiens, UniProt A4D2P6); test: holdup assay; assay type: binding; conditions: fraction of PDZ depleted; ~4 μM PDZ; biotinylated RSK1_725–735; triplicates
Outline: (§1)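 Automated holdup in triplicate measured biotinylated (N-terminal TTDS linker) RSK1 725–735 peptides, unphosphorylated or phosphorylated, against E. coli-expressed PDZome v2 domains. Soluble lysate was adjusted to ~4 μM, giving 255 domains for the unphosphorylated and 252 for the phosphorylated peptide. Binding intensity (BI) is the fraction of PDZ depleted from the fluid phase. BI 0.2 was the high-confidence threshold.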

[2] = biological target: T1, PDZD7-3 PDZ (Homo sapiens, UniProt Q9H5P4); test: holdup assay; assay type: binding; conditions: ~4 μM PDZ; for binding intensity (BI): fraction of PDZ depleted, biotinylated RSK1_725–735, triplicates; for Kd: read-out: KD, estimated, from BI, estimated 17 μM peptide
T1 sequence (Q9H5P4 862-934 limits assumed): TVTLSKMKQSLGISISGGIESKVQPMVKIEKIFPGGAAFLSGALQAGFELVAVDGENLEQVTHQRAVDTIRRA
Outline: (§2)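 Automated holdup against N-terminally biotinylated (TTDS linker) RSK1 725–735 peptides, unphosphorylated and phosphorylated, in triplicate. PDZome v2 clones were codon-optimized and expressed in E. coli, with soluble lysate adjusted to ~4 μM. BI is the PDZ fraction depleted from the fluid phase.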

[3] = biological target: T2, MAST1 PDZ (Homo sapiens, UniProt Q9Y2H9); test: holdup assay; assay type: binding; conditions: ~4 μM PDZ; for binding intensity (BI): fraction of PDZ depleted, biotinylated RSK1_725–735, triplicates; for Kd: read-out: KD, estimated, from BI, estimated 17 μM peptide
T2 sequence (Q9Y2H9 967-1055 limits assumed): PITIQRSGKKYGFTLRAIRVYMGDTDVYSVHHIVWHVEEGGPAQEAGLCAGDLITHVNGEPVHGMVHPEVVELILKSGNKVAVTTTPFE
Outline: as §2

[4] = biological target: T3, NHERF3-1 PDZ (Homo sapiens, UniProt Q5T2W1); test: holdup assay; assay type: binding; conditions: ~4 μM PDZ; for binding intensity (BI): fraction of PDZ depleted, biotinylated RSK1_725–735, triplicates; for Kd: read-out: KD, estimated, from BI, estimated 17 μM peptide
T3 sequence (Q5T2W1 9-90 limits assumed): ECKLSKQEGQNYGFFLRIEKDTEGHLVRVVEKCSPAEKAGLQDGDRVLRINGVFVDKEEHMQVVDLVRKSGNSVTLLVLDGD
Outline: as §2

[5] = biological target: T4, PARD3B-1 PDZ (Homo sapiens, UniProt Q8TEW8); test: holdup assay; assay type: binding; conditions: fraction of PDZ depleted; ~4 μM PDZ; biotinylated RSK1_725–735; triplicates
T4 sequence (Q8TEW8 201-289 limits assumed): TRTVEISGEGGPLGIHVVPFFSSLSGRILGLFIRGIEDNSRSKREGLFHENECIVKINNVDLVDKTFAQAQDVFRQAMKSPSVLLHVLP
Outline: as §1

[6] = test system: ARHGEF11 PDZ; test: holdup assay; assay type: binding, human; conditions: ~4 μM PDZ; for binding intensity (BI): fraction of PDZ depleted, biotinylated RSK1_725–735, triplicates
Outline: as §2

[7] = test system: SHANK3 PDZ; test: holdup assay; assay type: binding, human; conditions: ~4 μM PDZ; for binding intensity (BI): fraction of PDZ depleted, biotinylated RSK1_725–735, triplicates; for Kd: read-out: KD, estimated, from BI, estimated 17 μM peptide
Outline: as §2

[8] = test system: PTPN3 PDZ; test: holdup assay; assay type: binding, human; conditions: ~4 μM PDZ; for binding intensity (BI): fraction of PDZ depleted, biotinylated RSK1_725–735, triplicates; for Kd: read-out: KD, estimated, from BI, estimated 17 μM peptide
Outline: as §2

[9] = biological target: SNX27 PDZ (Homo sapiens, UniProt Q96L92); test: holdup assay; assay type: binding; conditions: ~4 μM PDZ; for binding intensity (BI): fraction of PDZ depleted, biotinylated RSK1_725–735, triplicates
[10] = biological target: T5, SYNJ2BP PDZ (Homo sapiens, UniProt P57105); test: competitive fluorescence polarization; assay type: binding; conditions: summary of high-throughput SPR and competitive FP
T5 sequence (P57105 13-100 limits assumed): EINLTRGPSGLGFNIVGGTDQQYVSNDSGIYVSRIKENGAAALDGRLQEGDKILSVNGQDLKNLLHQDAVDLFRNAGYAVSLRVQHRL

[11] = test system: human PDZ domains (PDZome); test: holdup assay, PDZome-binding profile; conditions: for average BI / maximal BI: PDZome profile
Outline: as §1

[12] = test system: MPDZ-10 PDZ; test: holdup assay, updated analysis; assay type: binding, human; conditions: weak partner; automated computational protocol
Outline: (§3)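 The same triplicate holdup datasets (biotinylated RSK1 725–735, unphosphorylated and phosphorylated, vs ~4 μM PDZome lysates) were re-analysed with an updated automated computational protocol. This gave alternative BI values, reported as supplemental values alongside the conventional analysis.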

[13] = test system: RHPN1 PDZ; test: holdup assay, updated analysis; assay type: binding, human; conditions: weak partner; automated computational protocol
Outline: as §3

[14] = test system: LIN7A PDZ; test: holdup assay, updated analysis; assay type: binding, human; conditions: weak partner; automated computational protocol
Outline: as §3

[15] = test system: PDZRN3–2 PDZ; test: holdup assay, updated analysis; assay type: binding, human; conditions: weak partner; automated computational protocol
Outline: as §3

[16] = test system: DLG3 PDZ; test: holdup assay, updated analysis; assay type: binding, human; conditions: weak partner; automated computational protocol
Outline: as §3

[17] = read-out: KD, estimated, from BI, estimated 17 μM peptide
[18] = BI threshold 0.2, compared to the unphosphorylated peptide

GRID2IP-2 PDZ, sequence (A4D2P6 279-356 limits assumed): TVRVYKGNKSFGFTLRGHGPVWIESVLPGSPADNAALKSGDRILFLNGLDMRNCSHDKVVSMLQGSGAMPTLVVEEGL

unphosphorylated RSK1 peptide: C-terminal RSK1 PBM peptide; RSK1_725–735 (holdup, SPR), RSK1_729–735 (direct FP), RSK1_683–735 (competitive FP) ({Biotin-TTDS}-RRVRKLPSTTL)
binding intensity (BI) [1]: 0.67 ± 0.02
binding intensity (BI) [2]: 0.60 ±0.03
Kd [2]: 9.7 µM
binding intensity (BI) [3]: 0.57 ± 0.01
Kd [3]: 11.1 µM
binding intensity (BI) [4]: 0.41 ± 0.01
Kd [4]: 22.1 µM
binding intensity (BI) [5]: 0.52 ± 0.05
binding intensity (BI) [6]: 0.28 ± 0.06
binding intensity (BI) [7]: 0.27 ± 0.03
Kd [7]: 43 µM
binding intensity (BI) [8]: 0.05 ± 0.02
Kd [8]: > 100 µM
binding intensity (BI) [9]: 0.08 ± 0.07
Kd [9, 17]: > 100 µM
dissociation constant [10]: no interaction was detectable
average BI [11]: 0.42
maximal BI [11]: 0.77
interaction partner by updated analysis [12]: new interaction partners
interaction partner by updated analysis [13]: new interaction partners

phosphorylated RSK1 peptide: RSK1 C-terminal PBM peptide phosphorylated at position −3; same constructs as the unphosphorylated ({Biotin-TTDS}-RRVRKLP[pS]TTL)
binding intensity (BI) [1]: 0.00 ± 0.01
binding intensity (BI) [2]: 0.15 ± 0.03
Kd [2]: 92.9 µM
binding intensity (BI) [3]: 0.08 ± 0.03
Kd [3]: > 100 µM
binding intensity (BI) [4]: 0.03 ± 0.01
Kd [4]: > 100 µM
binding intensity (BI) [5]: 0.31 ± 0.02
binding intensity (BI) [6]: 0.01 ± 0.02
Kd [6, 17]: > 100 µM
binding intensity (BI) [7]: 0.07 ± 0.01
Kd [7]: > 100 µM
binding intensity (BI) [8]: 0.21 ± 0.02
Kd [8]: 60.8 µM
binding intensity (BI) [9]: 0.47 ± 0.02
number of detectable binders lost [11, 18]: 12
number of new binders gained [11, 18]: 10
average BI [11]: 0.33
maximal BI [11]: 0.54
interaction partner by updated analysis [14]: new partners
interaction partner by updated analysis [15]: new partners
interaction partner by updated analysis [16]: new partners
